From ChEMBL document CHEMBL2321765 (J Med Chem, 2013)
Blank lines part the entries; values can stand above or below the compound they belong to. Activity calls are given as the source filed them. The calls are words filed in the database; no cut-off is given here.

Experiments:
[1] = molecular target: T1, CYP3A4 (Homo sapiens, UniProt P08684); assay: Time dependent inhibition of CYP3A4 in human liver microsomes using testosterone as substrate at 10 uM preincubated for 30 mins by LC-MS-MS analysis relative to control; type: ADME, Microsome; conditions: probe testosterone, read-out: TDI
T1 sequence (P08684 whole entry): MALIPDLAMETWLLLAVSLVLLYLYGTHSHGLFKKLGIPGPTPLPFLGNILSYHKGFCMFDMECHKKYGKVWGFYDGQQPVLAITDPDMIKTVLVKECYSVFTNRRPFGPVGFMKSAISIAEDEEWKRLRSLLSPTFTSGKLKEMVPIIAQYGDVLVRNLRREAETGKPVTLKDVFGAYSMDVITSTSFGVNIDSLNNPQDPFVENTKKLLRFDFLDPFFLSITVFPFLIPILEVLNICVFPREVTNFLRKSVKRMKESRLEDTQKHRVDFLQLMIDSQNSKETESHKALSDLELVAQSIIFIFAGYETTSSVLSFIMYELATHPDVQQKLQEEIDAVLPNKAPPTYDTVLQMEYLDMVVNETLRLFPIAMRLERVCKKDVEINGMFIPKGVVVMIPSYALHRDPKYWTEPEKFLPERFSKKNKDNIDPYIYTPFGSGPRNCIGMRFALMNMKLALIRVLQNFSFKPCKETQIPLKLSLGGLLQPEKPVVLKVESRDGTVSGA
Outline: (§1)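 CYP3A4 metabolism of testosterone was measured after 0 or 30 min preincubation of enzyme with test article at the indicated concentration. Activity lost via preincubation, relative to the zero-minute control with the same inhibitor, was the end point. 6β-OH testosterone was detected by LC-MS/MS with cortisone as internal standard.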

[2] = molecular target: T1, CYP3A4; assay: Inhibition of CYP3A4 in human liver microsomes using testosterone as substrate at 10 uM by LC-MS-MS analysis relative to control; type: ADME, Microsome; conditions: probe testosterone
[3] = molecular target: T2, Cytochrome P450 3A4 (Homo sapiens, UniProt P08684); assay: Time dependent inhibition of CYP3A4 in human liver microsomes using testosterone as substrate by LC-MS-MS analysis relative to control; type: ADME, Microsome; outline: as §1
T2 sequence (P08684 whole entry): as above

[4] = system: GTL 16; assay: Antitumor activity against human GTL16 cells expressing c-MET xenografted in CD1 nu/nu mouse assessed as tumor growth inhibition at 100 mg/kg, po qd for 21 days; type: functional, organism-based; parameters: dose 100 mg/kg
[5] = system: Mus musculus; assay: Toxicity in CD1 nu/nu mouse xenografted with human GLT16 cells assessed as change in body weight relative to control; type: organism-based; conditions: in vivo
[6] = Antitumor activity against human GTL16 cells expressing c-MET xenografted in CD1 nu/nu mouse assessed as tumor growth inhibition at 30 mg/kg, po bid for 21 days relative to control; type: functional; conditions: GTL 16, 504 h, read-out: TGI
Outline: (§2)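 Mice carrying GTL-16 tumours received the compound orally; tumour growth was compared with the vehicle-treated group by two-way repeated measures ANOVA.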

[7] = Antitumor activity against human GTL16 cells expressing c-MET xenografted in CD1 nu/nu mouse assessed as tumor growth inhibition at 100 mg/kg, po bid for 21 days relative to control; type: functional; conditions: GTL 16, 504 h, read-out: TGI; outline: as §2
[8] = molecular target: Fibroblast growth factor receptor 3 (Homo sapiens) (UniProt P22607); assay: Inhibition of FGFR3 (unknown origin) relative to control; conditions: concentration not given here
Chain of Fibroblast growth factor receptor 3 (Homo sapiens) (P22607 23-806 limits assumed): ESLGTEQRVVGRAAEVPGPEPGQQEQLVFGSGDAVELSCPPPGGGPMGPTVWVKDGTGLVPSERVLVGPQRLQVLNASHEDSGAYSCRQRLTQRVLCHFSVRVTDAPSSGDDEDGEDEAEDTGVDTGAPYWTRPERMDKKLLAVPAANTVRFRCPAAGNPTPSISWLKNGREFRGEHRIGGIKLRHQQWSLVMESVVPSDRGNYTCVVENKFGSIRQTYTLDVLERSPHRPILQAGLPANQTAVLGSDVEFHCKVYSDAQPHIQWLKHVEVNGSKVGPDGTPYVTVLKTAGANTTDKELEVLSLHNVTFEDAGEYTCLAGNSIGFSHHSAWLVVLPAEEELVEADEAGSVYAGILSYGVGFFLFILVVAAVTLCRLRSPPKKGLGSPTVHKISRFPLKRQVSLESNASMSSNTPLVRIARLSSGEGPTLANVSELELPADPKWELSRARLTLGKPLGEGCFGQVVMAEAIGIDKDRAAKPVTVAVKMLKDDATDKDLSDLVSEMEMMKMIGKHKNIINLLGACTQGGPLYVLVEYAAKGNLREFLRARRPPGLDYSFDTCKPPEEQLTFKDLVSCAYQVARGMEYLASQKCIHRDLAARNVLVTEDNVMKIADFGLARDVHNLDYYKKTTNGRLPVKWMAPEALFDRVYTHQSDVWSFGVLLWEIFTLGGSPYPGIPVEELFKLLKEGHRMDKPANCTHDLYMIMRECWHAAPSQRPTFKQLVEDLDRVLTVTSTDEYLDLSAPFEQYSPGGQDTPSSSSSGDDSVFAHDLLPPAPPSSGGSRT
Outline: (§3)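 Kinase selectivity was assessed at a 10 μM or 0.1 μM test concentration, as footnoted per entry.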

[9] = molecular target: T3, Macrophage-stimulating protein receptor (Homo sapiens, UniProt Q04912); assay: Inhibition of RON (unknown origin) by TR-FRET assay
T3 sequence (Q04912 25-304 limits assumed): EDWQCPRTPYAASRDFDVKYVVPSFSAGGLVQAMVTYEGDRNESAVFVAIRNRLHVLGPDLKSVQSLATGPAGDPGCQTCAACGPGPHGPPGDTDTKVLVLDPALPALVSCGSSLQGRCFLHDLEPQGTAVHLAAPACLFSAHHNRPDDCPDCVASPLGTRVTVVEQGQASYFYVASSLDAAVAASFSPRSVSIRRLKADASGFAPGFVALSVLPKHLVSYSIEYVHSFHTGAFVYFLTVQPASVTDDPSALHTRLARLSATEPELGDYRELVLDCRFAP
T3 sequence (Q04912 310-1400 limits assumed): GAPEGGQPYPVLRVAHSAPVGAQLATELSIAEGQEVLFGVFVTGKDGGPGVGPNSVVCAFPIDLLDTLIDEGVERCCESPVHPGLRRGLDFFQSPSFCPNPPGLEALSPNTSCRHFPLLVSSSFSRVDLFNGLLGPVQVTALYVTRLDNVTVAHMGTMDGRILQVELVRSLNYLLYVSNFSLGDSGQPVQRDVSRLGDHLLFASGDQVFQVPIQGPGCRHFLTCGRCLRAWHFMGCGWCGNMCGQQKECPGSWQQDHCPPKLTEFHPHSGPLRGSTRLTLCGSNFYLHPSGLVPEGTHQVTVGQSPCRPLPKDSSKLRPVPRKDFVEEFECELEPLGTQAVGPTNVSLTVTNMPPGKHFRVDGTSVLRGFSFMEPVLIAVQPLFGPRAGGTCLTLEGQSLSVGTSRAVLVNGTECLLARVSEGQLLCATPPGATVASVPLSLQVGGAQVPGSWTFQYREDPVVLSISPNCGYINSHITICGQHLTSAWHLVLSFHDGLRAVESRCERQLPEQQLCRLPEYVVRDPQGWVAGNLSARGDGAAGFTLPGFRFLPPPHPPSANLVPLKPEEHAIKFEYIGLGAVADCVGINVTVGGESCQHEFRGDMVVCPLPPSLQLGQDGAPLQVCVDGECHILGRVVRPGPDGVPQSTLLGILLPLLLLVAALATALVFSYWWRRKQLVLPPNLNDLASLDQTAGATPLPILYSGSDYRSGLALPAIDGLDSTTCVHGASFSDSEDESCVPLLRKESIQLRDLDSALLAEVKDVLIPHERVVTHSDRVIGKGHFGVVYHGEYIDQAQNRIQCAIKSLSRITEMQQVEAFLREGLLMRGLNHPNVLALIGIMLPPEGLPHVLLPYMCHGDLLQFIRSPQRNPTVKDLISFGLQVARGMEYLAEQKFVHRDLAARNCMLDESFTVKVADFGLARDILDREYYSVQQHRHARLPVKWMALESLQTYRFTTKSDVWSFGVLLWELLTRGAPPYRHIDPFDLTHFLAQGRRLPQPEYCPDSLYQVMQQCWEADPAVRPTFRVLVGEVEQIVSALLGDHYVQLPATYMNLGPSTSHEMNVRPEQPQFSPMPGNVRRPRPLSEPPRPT

[10] = molecular target: Cytochrome P450 2D6 (Homo sapiens, UniProt P10635); assay: Inhibition of CYP2D6 (unknown origin); type: ADME
Chain of Cytochrome P450 2D6 (P10635 whole entry): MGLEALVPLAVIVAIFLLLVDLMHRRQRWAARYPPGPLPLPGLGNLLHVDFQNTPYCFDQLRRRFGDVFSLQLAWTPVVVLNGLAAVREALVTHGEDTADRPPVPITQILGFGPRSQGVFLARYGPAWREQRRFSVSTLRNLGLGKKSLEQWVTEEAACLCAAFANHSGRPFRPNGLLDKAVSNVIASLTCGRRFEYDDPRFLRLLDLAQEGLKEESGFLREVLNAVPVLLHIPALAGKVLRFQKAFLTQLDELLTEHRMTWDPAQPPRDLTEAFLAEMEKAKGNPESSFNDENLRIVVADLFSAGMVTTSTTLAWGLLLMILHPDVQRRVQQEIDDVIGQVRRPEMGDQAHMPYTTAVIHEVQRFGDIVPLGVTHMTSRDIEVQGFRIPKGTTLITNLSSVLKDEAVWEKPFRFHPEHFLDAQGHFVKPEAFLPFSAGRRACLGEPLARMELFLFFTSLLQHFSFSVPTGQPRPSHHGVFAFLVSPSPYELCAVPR

[11] = Antitumor activity against human GTL16 cells expressing c-MET xenografted in CD1 nu/nu mouse assessed as tumor growth inhibition at 3 mg/kg, po bid for 21 days relative to control; type: functional; conditions: GTL 16, 504 h, read-out: TGI; outline: as §2
[12] = system: Mus musculus; assay: In vivo inhibition of c-MET phosphorylation at tyrosine Y1349 in human GTL16 cells xenografted in po dosed mouse after 1 hr by Western blotting analysis; type: functional, organism-based; conditions: GTL 16, 1 h
Outline: (§4)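 Mice carrying GTL-16 xenografts received a single oral dose of 10, 30, 100 or 400 mg/kg and were euthanized 1 h after dosing. Phospho-c-Met (Y1349) and total c-Met in the tumours were measured by quantitative Western blotting. Plasma total drug was also measured, and in vivo IC50 was deduced from the relationship between plasma level and tumour pY1349.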

[13] = Volume of distribution at steady state in dog; type: ADME, organism-based, Canis lupus familiaris; conditions: in vivo, read-out: Vdss
[14] = Oral bioavailability in rat; type: ADME, organism-based; conditions: in vivo
[15] = molecular target: Cytochrome P450 2C9 (Homo sapiens, UniProt P11712); assay: Inhibition of CYP2C9 (unknown origin); type: ADME
Chain of Cytochrome P450 2C9 (P11712 whole entry): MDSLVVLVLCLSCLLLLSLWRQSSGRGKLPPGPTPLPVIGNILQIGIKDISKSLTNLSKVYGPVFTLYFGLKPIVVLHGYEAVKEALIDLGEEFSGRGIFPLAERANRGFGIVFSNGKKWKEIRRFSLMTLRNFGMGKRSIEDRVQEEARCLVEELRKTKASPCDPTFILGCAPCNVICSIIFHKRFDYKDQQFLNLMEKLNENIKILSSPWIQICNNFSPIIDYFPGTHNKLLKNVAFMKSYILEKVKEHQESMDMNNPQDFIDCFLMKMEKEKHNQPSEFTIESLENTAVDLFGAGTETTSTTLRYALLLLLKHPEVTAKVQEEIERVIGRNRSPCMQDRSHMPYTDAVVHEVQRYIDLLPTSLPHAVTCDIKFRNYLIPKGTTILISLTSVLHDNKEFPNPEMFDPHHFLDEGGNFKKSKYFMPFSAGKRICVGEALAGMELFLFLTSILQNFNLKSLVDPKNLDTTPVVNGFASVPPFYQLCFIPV

[16] = Plasma clearance in rat; type: ADME, organism-based
[17] = Oral bioavailability in dog; type: ADME, organism-based, Canis lupus familiaris; conditions: in vivo
[18] = Plasma clearance in dog; type: ADME, organism-based, Canis lupus familiaris
[19] = molecular target: Vascular endothelial growth factor receptor 3 (Homo sapiens) (UniProt P35916); assay: Inhibition of FLT4 (unknown origin) relative to control; conditions: concentration not given here; outline: as §3
Chain of Vascular endothelial growth factor receptor 3 (Homo sapiens) (P35916 whole entry): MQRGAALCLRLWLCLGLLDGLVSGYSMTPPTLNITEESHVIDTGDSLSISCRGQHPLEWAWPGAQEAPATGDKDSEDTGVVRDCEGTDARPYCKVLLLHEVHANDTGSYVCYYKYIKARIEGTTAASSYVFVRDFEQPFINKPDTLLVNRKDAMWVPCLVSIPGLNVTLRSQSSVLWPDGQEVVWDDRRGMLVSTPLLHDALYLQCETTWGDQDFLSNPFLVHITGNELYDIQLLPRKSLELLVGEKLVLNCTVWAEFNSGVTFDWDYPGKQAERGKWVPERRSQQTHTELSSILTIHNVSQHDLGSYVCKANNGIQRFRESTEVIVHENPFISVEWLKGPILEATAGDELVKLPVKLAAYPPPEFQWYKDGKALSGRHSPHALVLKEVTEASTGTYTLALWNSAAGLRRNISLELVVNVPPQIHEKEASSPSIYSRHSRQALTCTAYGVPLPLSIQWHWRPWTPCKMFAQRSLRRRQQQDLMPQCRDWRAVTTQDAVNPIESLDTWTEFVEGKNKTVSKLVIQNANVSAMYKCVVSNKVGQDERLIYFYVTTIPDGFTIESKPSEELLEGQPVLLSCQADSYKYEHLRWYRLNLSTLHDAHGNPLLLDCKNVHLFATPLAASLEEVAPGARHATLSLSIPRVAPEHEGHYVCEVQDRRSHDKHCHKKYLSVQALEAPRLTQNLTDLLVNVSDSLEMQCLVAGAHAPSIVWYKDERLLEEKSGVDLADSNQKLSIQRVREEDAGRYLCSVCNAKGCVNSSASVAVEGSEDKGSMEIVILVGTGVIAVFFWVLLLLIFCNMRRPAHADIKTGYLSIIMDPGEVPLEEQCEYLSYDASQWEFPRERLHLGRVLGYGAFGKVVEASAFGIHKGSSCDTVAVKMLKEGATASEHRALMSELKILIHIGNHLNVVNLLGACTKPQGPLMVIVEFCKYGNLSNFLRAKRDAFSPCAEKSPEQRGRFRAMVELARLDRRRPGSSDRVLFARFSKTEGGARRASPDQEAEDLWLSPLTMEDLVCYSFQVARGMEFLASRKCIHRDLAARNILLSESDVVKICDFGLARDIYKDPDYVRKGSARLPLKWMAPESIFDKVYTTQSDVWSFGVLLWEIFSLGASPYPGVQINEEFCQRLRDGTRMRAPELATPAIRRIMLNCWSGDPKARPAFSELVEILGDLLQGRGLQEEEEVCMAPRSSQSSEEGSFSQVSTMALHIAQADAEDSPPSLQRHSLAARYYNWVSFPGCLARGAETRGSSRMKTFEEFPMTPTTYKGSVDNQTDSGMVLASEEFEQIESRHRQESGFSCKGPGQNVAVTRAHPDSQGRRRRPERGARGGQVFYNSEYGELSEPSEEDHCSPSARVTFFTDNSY

[20] = molecular target: Tyrosine-protein kinase Fes/Fps (Homo sapiens) (UniProt P07332); assay: Inhibition of FES (unknown origin) relative to control; conditions: concentration not given here; outline: as §3
[21] = molecular target: T2, Cytochrome P450 3A4; assay: Time dependent inhibition of CYP3A4 in human liver microsomes using testosterone as substrate up to 100 uM by LC-MS-MS analysis; type: ADME, Microsome
Outline: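 For inactivation kinetics, CYP3A4 testosterone 6β-hydroxylation was quantified by LC-MS/MS as the area ratio of 6β-OH testosterone to the cortisone internal standard. Ki and kinact were obtained by nonlinear regression.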

[22] = system: Mus musculus; assay: In vivo inhibition of c-MET phosphorylation at tyrosine Y1349 in human GTL16 cells xenografted in mouse at 100 mg/kg, po after 1 hr by Western blotting analysis; type: functional, organism-based; parameters: dose 100 mg/kg; outline: as §4
[23] = molecular target: Hepatocyte growth factor receptor (Homo sapiens) (UniProt P08581); conditions: 1 uM
[24] = Volume of distribution at steady state in rat; type: ADME, organism-based; conditions: in vivo, read-out: Vdss
[25] = Antitumor activity against human GTL16 cells expressing c-MET xenografted in CD1 nu/nu mouse assessed as tumor growth inhibition at 10 mg/kg, po bid for 21 days relative to control; type: functional; conditions: GTL 16, 504 h, read-out: TGI; outline: as §2
[26] = system: GTL 16; assay: Antitumor activity against human GTL16 cells expressing c-MET xenografted in po dosed CD1 nu/nu mouse assessed as tumor growth inhibition administered bid for 21 days; type: functional, organism-based; outline: as §2
[27] = molecular target: T3, Macrophage-stimulating protein receptor; conditions: 1 uM
[28] = system: Mus musculus; assay: In vivo inhibition of c-MET phosphorylation at tyrosine Y1349 in human GTL16 cells xenografted in po dosed mouse after 8 hrs by Western blotting analysis; type: functional, organism-based; conditions: GTL 16, 8 h
[29] = Half life in rat; type: ADME, organism-based; conditions: in vivo
[30] = Half life in dog; type: ADME, organism-based, Canis lupus familiaris; conditions: in vivo
[31] = molecular target: T4, Tyrosine-protein kinase Mer (Homo sapiens) (UniProt Q12866); assay: Inhibition of MER (unknown origin) relative to control; conditions: concentration not given here; outline: as §3
T4 sequence (whole entry): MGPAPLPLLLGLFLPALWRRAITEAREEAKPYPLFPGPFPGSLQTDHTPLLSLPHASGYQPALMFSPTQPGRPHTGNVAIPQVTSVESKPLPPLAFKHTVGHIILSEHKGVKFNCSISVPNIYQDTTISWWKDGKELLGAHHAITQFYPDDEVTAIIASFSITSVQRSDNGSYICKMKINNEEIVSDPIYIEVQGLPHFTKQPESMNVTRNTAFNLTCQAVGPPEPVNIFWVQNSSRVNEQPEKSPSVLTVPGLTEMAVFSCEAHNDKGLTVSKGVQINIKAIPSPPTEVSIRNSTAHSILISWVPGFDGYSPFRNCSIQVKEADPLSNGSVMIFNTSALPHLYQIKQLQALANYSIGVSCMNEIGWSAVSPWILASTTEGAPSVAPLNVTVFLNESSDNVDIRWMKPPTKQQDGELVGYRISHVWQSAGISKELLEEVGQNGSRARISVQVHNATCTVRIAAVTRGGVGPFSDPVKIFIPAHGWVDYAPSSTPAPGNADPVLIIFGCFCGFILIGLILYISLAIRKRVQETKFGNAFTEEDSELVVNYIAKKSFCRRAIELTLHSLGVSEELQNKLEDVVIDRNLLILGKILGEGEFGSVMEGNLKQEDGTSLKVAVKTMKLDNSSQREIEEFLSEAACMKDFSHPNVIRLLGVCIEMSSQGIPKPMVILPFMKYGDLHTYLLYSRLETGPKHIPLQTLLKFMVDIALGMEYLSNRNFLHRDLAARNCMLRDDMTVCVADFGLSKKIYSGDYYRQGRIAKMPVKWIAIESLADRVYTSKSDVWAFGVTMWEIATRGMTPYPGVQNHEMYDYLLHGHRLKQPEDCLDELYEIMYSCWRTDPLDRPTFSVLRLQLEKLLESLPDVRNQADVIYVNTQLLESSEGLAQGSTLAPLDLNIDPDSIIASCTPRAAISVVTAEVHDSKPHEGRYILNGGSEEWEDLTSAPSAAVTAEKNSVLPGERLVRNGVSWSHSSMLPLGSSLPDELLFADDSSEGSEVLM

inhibition at 30 min, 10 µM [1]: 9% | inhibition at 10 µM [2]: 14%
SMILES: Cn1cc(-c2cnc3ccc4ccc(CS(=O)(=O)NCCc5ccccn5)cc4c(=O)c3c2)cn1

inhibition at 30 min, 10 µM [1]: 50% | inhibition at 10 µM [2]: 28%
SMILES: Cn1cc(-c2cnc3ccc4ccc(CS(=O)(=O)Nc5ccccc5)cc4c(=O)c3c2)cn1

inhibition at 10 µM [2]: 97%
SMILES: Cn1cc(-c2cnc3ccc4ccc(CS(=O)(=O)NCc5ccncc5)cc4c(=O)c3c2)cn1

inhibition at 30 min, 10 µM [1]: 35% | inhibition at 10 µM [2]: 0%
SMILES: CNS(=O)(=O)Cc1ccc2ccc3ncc(-c4cnn(C)c4)cc3c(=O)c2c1

TDI [3]: < 10%
SMILES: Cn1cc(-c2cnc3ccc4ccc(CC(N)=O)cc4c(=O)c3c2)cn1

inhibition at 30 min, 10 µM [1]: 35% | inhibition at 10 µM [2]: 0%
SMILES: Cn1cc(-c2cnc3ccc4ccc(CS(=O)(=O)NCC5COCCO5)cc4c(=O)c3c2)cn1 (stereo not drawn)

inhibition at 30 min, 10 µM [1]: 26% | inhibition at 10 µM [2]: 0%
SMILES: Cn1cc(-c2cnc3ccc4ccc(CS(N)(=O)=O)cc4c(=O)c3c2)cn1

inhibition [8]: 60% | IC50 [9]: 7 nM | IC50 [10]: 46200 nM | IC50 [12]: 1300 nM | inhibition at 30 min, 10 µM [1]: 16% | inhibition at 10 µM [2]: 31% | Vd [13]: 0.7 L/kg | bioavailability [14]: 35% | IC50 [15]: 14700 nM | clearance [16]: 20 mL/min/kg | bioavailability [17]: 33% | clearance [18]: 3.1 mL/min/kg | inhibition [19]: 60% | inhibition [20]: 60% | TDI [21]: Not Active | inhibition [23]: > 90% | Vd [24]: 0.4 L/kg | inhibition [27]: > 90% | IC50 [28]: 1700 nM | half-life [29]: 0.8 h | half-life [30]: 3.1 h | inhibition [31]: 60%
SMILES: Cn1cc(-c2cnc3ccc4ccc(CS(=O)(=O)NCc5ccccn5)cc4c(=O)c3c2)cn1 [MK-8033]
TGI [4]: Active | Activity [5]: Non-toxic | inhibition in vivo at 30 mg/kg [6]: 57% | inhibition in vivo at 100 mg/kg [7]: 86% | inhibition in vivo at 3 mg/kg [11]: 22% | inhibition [22]: Active | inhibition in vivo at 10 mg/kg [25]: 18% | TGI [26]: Dose-dependent effect

inhibition at 30 min, 10 µM [1]: 0% | inhibition at 10 µM [2]: 17%
SMILES: Cn1cc(-c2cnc3ccc4ccc(CS(=O)(=O)NCc5ccccc5Cl)cc4c(=O)c3c2)cn1

inhibition at 30 min, 10 µM [1]: 0% | inhibition at 10 µM [2]: 30%
SMILES: Cn1cc(-c2cnc3ccc4ccc(CS(=O)(=O)NCc5cccnc5)cc4c(=O)c3c2)cn1

inhibition at 30 min, 10 µM [1]: 17% | inhibition at 10 µM [2]: 42%
SMILES: Cn1cc(-c2cnc3ccc4ccc(CS(=O)(=O)NCc5ccc(F)cc5F)cc4c(=O)c3c2)cn1
